{"source": "ChEMBL document CHEMBL4513216", "about": "“Probing the Open Global Health Chemical Diversity Library for Multistage-Active Starting Points for Next-Generation Antimalarials” (ACS Infect Dis, 2020)", "data": [{"test": "Toxicity liver stage against HepG2, at 10uM", "assay_type": "cell-based", "set-up": "test concentration 10 uM, cell line HepG2-A16-CD81EGFP", "details": "human, HepG2-A16-CD81EGFP cells; read-out: INHIBITION", "procedure,_shortened": "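Uninfected HepG2-A16-CD81EGFP cells, 3 × 10^3 per well, 1536-well, plated on prespotted compound at 10 μM final, parasite-free screening media added to match infected plates; puromycin 10 μM positive, DMSO 0.5% negative; run in parallel with 48 h PbLuc assay at 37 °C, 5% CO2; viability by CellTiter-Glo luminescence, normalized to controls.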", "units": {"cytotoxicity at 10 µM": "%"}, "values": [{"molecule": "CCC1CN(CC(=O)NCCN(CC)CC)c2ccccc2S1", "note": "(stereo not given)", "cytotoxicity at 10 µM": -1.23}, {"molecule": "Cc1ccc(C(=O)N2CCC3(CC2)CC(c2ccccc2)C(=O)N3)o1", "note": "(stereo not given)", "cytotoxicity at 10 µM": 11.1}, {"molecule": "Cc1cnc(C(=O)N2CC[C@H]3C[C@@H](c4nc(C)cs4)O[C@@H]3C2)cn1", "cytotoxicity at 10 µM": 9.32}, {"molecule": "O=C(NCc1cccnc1)C1=NOC2(CCN(S(=O)(=O)C3CC3)C2)C1", "note": "(stereo not given)", "cytotoxicity at 10 µM": -7.36}, {"molecule": "Cc1ccc(Cn2cc(Br)c(NS(C)(=O)=O)n2)cc1", "cytotoxicity at 10 µM": 0.22}, {"molecule": "O=C(c1cc2cccc(F)c2[nH]1)N1C[C@@H](O)[C@H](N2CCCC2)C1", "cytotoxicity at 10 µM": 0.152}, {"molecule": "FC(F)(F)c1cc(C2CCCN(c3cnccn3)C2)n2ccnc2n1", "note": "(stereo not given)", "cytotoxicity at 10 µM": 6.39}, {"molecule": "Cc1ncc(CN2CCOC(c3ccc(-c4cc[nH]n4)cn3)C2)s1", "note": "(stereo not given)", "cytotoxicity at 10 µM": -16.5}, {"molecule": "CN1CCC(c2cncc(-c3cccc(Cl)c3)n2)CC1", "cytotoxicity at 10 µM": -20.8}, {"molecule": "O=C(c1ccccn1)N1CCC(c2nc(O)cc(-c3ccncc3)n2)C1", "note": "(stereo not given)", "cytotoxicity at 10 µM": -4.7}, {"molecule": "Cc1ccccc1-c1cncc(C2CCN(Cc3ccccn3)CC2)n1", "cytotoxicity at 10 µM": -22.2}, {"molecule": "CC1CCN(S(=O)(=O)N2CCC(Oc3cnccn3)CC2)CC1", "cytotoxicity at 10 µM": -2.76}, {"molecule": "CN(C)Cc1ccnc(C2CCCN2Cc2cc3ccccc3s2)n1", "note": "(stereo not given)", "cytotoxicity at 10 µM": 20.2}, {"molecule": "CN(Cc1cccc(OC(F)(F)F)c1)C(=O)Cc1ccon1", "cytotoxicity at 10 µM": -9.61}, {"molecule": "CCc1nnc2n1CCN(C(C(=O)N(CC)CC)c1ccccc1)C2", "note": "(stereo not given)", "cytotoxicity at 10 µM": -0.77}, {"molecule": "COCC(O)CN1CCC(NC(=O)c2ccccc2Cl)CC1", "note": "(stereo not given)", "cytotoxicity at 10 µM": -4.87}, {"molecule": "CCc1noc(CNc2cc3c(cc2Cl)OCCCO3)n1", "cytotoxicity at 10 µM": -1.98}, {"molecule": "CCCn1nc(C(=O)NCCc2nnc3n2CCC3)ccc1=O", "cytotoxicity at 10 µM": 3.38}, {"molecule": "COC(=O)c1ccc(N(C(=O)c2cc(Cl)ccn2)C(C)C)c(C)c1", "cytotoxicity at 10 µM": 7.51}, {"molecule": "COc1cc(C#N)ccc1OCC(=O)NS(=O)(=O)c1cccnc1", "cytotoxicity at 10 µM": 5.41}, {"molecule": "Cc1ccc(NC(C(N)=O)c2ccc(F)cc2)cc1", "note": "(stereo not given)", "cytotoxicity at 10 µM": 9.19}, {"molecule": "C[S+]([O-])c1nncn1CC(=O)c1ccc(Br)cc1", "note": "(stereo not given)", "cytotoxicity at 10 µM": 0}, {"molecule": "Cc1cccc(C)c1OCC(O)CNCc1c(C)nn(C)c1N(C)C", "note": "(stereo not given)", "cytotoxicity at 10 µM": -1.47}, {"molecule": "Cc1ccc(CNCc2cccc(NC(=O)CCN3CCOCC3)c2)s1", "cytotoxicity at 10 µM": -1.91}, {"molecule": "Cc1nc(C2CN(Cc3ccccc3C)CCO2)no1", "note": "(stereo not given)", "cytotoxicity at 10 µM": -1.51}, {"molecule": "Cc1nc(NC(=O)CN2CCc3c(nc(C(C)C)n3C)C2)sc1C", "cytotoxicity at 10 µM": -9.52}, {"molecule": "Cn1cc(CC2CCN(C(=O)NCc3cn4ccsc4n3)C2)cn1", "note": "(stereo not given)", "cytotoxicity at 10 µM": -5.57}, {"molecule": "COC[C@@]12CCC[C@@H]1CN(C(=O)COc1ccccc1OC)C2", "cytotoxicity at 10 µM": -106}, {"molecule": "O=C(NCCn1cccc1)C1CCN(C2CCCCC2)CC1", "cytotoxicity at 10 µM": -0.467}, {"molecule": "CCC[C@@H]1CN(Cc2ccccc2OC(F)(F)F)C[C@H]1NC(C)=O", "cytotoxicity at 10 µM": 5.5}, {"molecule": "CNC(=O)c1cc(NC(=O)NCC2CCS(=O)(=O)C2)ccc1OC", "note": "(stereo not given)", "cytotoxicity at 10 µM": 9.57}, {"molecule": "O=C(c1ccc(S(=O)(=O)NCc2ccncc2)cc1)N1CCNCC1", "cytotoxicity at 10 µM": 2.3}, {"molecule": "CC(=O)NCCNCc1cn(CCN2CCSCC2)nc1C", "cytotoxicity at 10 µM": 0.95}, {"molecule": "CC(=O)NCCC1CCCCN1C(=O)c1cccc(CCC(C)(C)O)c1", "note": "(stereo not given)", "cytotoxicity at 10 µM": 4.13}, {"molecule": "Cc1nc(C(=O)N2CCC3(CC2)CC(=O)N(CC2CCCO2)C3)cs1", "note": "(stereo not given)", "cytotoxicity at 10 µM": 2.34}, {"molecule": "O=C(c1nc(=O)[nH]c2ccccc12)N1CCCC2(CCNC2)C1", "note": "(stereo not given)", "cytotoxicity at 10 µM": -3.64}, {"molecule": "Cc1noc(CN(C)C(=O)CCn2cnc3ccccc32)n1", "cytotoxicity at 10 µM": 10.1}, {"molecule": "Cc1ccsc1CN(Cc1ccccn1)CC(O)CO", "note": "(stereo not given)", "cytotoxicity at 10 µM": 0.773}, {"molecule": "CCOc1ccccc1CC(=O)N1CCCC(c2ncc[nH]2)C1", "note": "(stereo not given)", "cytotoxicity at 10 µM": -2.65}, {"molecule": "CC(CC(F)(F)F)NCc1ccccc1-n1ccnc1", "note": "(stereo not given)", "cytotoxicity at 10 µM": 3.15}, {"molecule": "O=C1OCCN1CCNc1ncc2c(n1)CCN2c1ccccc1", "cytotoxicity at 10 µM": -4.95}, {"molecule": "CCn1ncnc1C1CC(=O)NCc2nc(N3CCOCC3)sc21", "note": "(stereo not given)", "cytotoxicity at 10 µM": 3.94}, {"molecule": "N#Cc1cccc(NC(=O)N2CCC3(CCC(=O)N(C4CC4)C3)CC2)c1", "cytotoxicity at 10 µM": 3.9}, {"molecule": "CC(=O)N[C@@H]1CN(Cc2ccccc2-n2cccn2)C[C@H]1C(C)C", "cytotoxicity at 10 µM": 8.67}, {"molecule": "Cc1ncc(C(=O)NCCOc2ccccc2F)c(C)n1", "cytotoxicity at 10 µM": 24.8}, {"molecule": "O=C(c1cccnc1SC/C=C/c1ccccc1)N1CCOCC(O)C1", "note": "(stereo not given)", "cytotoxicity at 10 µM": -2.42}, {"molecule": "O=C(NCCN1CCCCC1)c1ccn(-c2ccccc2)n1", "cytotoxicity at 10 µM": 7.53}, {"molecule": "Cc1cnn(C2CCCN(C(=O)c3ccc(N4CCCC4)nc3)C2)c1", "note": "(stereo not given)", "cytotoxicity at 10 µM": -4.77}, {"molecule": "CCc1ncncc1C(=O)N1CCCN(Cc2ccc(C#N)cc2)CC1", "cytotoxicity at 10 µM": -2.91}, {"molecule": "CCC(C)(C)NC(=O)CN1C=Nc2ccccc2S1(=O)=O", "cytotoxicity at 10 µM": -4.47}, {"molecule": "CC(C)c1nccn1C1CCCN(C(=O)CN(C)C2CC2)C1", "note": "(stereo not given)", "cytotoxicity at 10 µM": -4.3}, {"molecule": "CCc1nc2n(n1)CC(NCc1nc(Cc3ccccc3)no1)CC2", "note": "(stereo not given)", "cytotoxicity at 10 µM": 1.06}, {"molecule": "O=C(c1ccc2c(c1)CCCC2)N1CCCC(n2cncn2)C1", "note": "(stereo not given)", "cytotoxicity at 10 µM": -8.51}, {"molecule": "Cc1nccn1C1CCCN(C(=O)c2cccc(S(C)(=O)=O)c2)C1", "note": "(stereo not given)", "cytotoxicity at 10 µM": -11.6}, {"molecule": "CC(C)CCN(C(=O)c1ccc(-n2ncc(C#N)c2N)cc1)C1CC1", "cytotoxicity at 10 µM": -23.6}, {"molecule": "c1cnnc(N2CCCC2CNCc2cccs2)c1", "note": "(stereo not given)", "cytotoxicity at 10 µM": -9.61}, {"molecule": "CCn1ccnc1CN1CCCN(C(=O)Cc2csc(C)n2)CC1", "cytotoxicity at 10 µM": -2.12}, {"molecule": "COc1ccccc1C(=O)N(C)C1CCN(c2ccccn2)CC1", "cytotoxicity at 10 µM": -15.4}, {"molecule": "CC(C)c1nnc(CNC2CCCN(Cc3noc(C4CC4)n3)C2)o1", "note": "(stereo not given)", "cytotoxicity at 10 µM": -5.62}, {"molecule": "CCN1CCN(C(=O)CCc2c(C)noc2Cl)CC1", "cytotoxicity at 10 µM": -4.37}, {"molecule": "O=C(CC1CCCO1)NCc1ccccc1Cn1cncn1", "note": "(stereo not given)", "cytotoxicity at 10 µM": -2.55}, {"molecule": "CCN(CC)Cc1ccc(C(=O)N2CCCCC2Cn2cccn2)o1", "note": "(stereo not given)", "cytotoxicity at 10 µM": -7.89}, {"molecule": "Cc1nc(C)n(C2CCCN(C(=O)c3ccc4c(c3)COC4)C2)n1", "note": "(stereo not given)", "cytotoxicity at 10 µM": -9.12}, {"molecule": "CC(=O)N(Cc1noc(C2CC2)n1)C1CCN(Cc2nccn2C)C1", "note": "(stereo not given)", "cytotoxicity at 10 µM": -5.65}, {"molecule": "OC1CCCN(Cc2ccnc(-c3cccnc3)n2)C1", "note": "(stereo not given)", "cytotoxicity at 10 µM": 14}, {"molecule": "CN1CC(=O)N(c2ccsc2)CC12CCN(C(=O)c1cccn1C)C2", "note": "(stereo not given)", "cytotoxicity at 10 µM": -75.7}, {"molecule": "CN1CCOCC2(CCCN(C(=O)Cc3ccncc3)C2)C1", "note": "(stereo not given)", "cytotoxicity at 10 µM": -84.6}, {"molecule": "Cc1nc(CN2CCc3cc(C(=O)O)c(N(C)C)nc3CC2)cs1", "cytotoxicity at 10 µM": 3.42}, {"molecule": "CNC(=O)CN1CC[C@H]2CN(C(=O)c3ccccc3F)C[C@H]2C1", "cytotoxicity at 10 µM": -1.34}, {"molecule": "O=C([C@H]1CC[C@@H]2[C@@H](CCN2Cc2nccs2)O1)N1CCCCO1", "cytotoxicity at 10 µM": 6.85}, {"molecule": "Cc1ccccc1CN1CC[C@H]2C[C@H](C(=O)N(C)C)O[C@H]2C1", "cytotoxicity at 10 µM": 4.36}, {"molecule": "O=C(C[C@@H]1COC[C@H]2CN(Cc3cccnc3)C[C@@H]12)N1CCOCC1", "cytotoxicity at 10 µM": -3.35}, {"molecule": "O=C1[C@H]2CN(c3ncccn3)C[C@H]2CN1CCN1CCCC1", "cytotoxicity at 10 µM": 2.2}, {"molecule": "Cc1ccc2c(c1)C1(CC2)CCN(CC(=O)O)CC1", "cytotoxicity at 10 µM": 0.806}, {"molecule": "CN1CCc2onc(CNc3ncccn3)c2C1", "cytotoxicity at 10 µM": 1.58}, {"molecule": "COC1COC2(CCN(Cc3ccc(Cl)cc3)CC2)C1", "note": "(stereo not given)", "cytotoxicity at 10 µM": 2.2}, {"molecule": "COCCN1CCC(c2nc3ccc(NC(C)C)cn3n2)CC1", "cytotoxicity at 10 µM": -5.26}, {"molecule": "CN(C)C(=O)CN1CCC2(COCc3cnc(N4CCOCC4)nc32)C1", "note": "(stereo not given)", "cytotoxicity at 10 µM": -70.5}, {"molecule": "Cc1nc(CN2C[C@@H]3CN(C(=O)[C@H]4CCCO4)C[C@@H]3C2=O)cs1", "cytotoxicity at 10 µM": -81.5}, {"molecule": "CS(=O)(=O)NC1CC2(CCN(CC3CC3)CC2)Oc2ccccc21", "note": "(stereo not given)", "cytotoxicity at 10 µM": -5.34}]}]}
